# How the values were obtained:
# Assay type in all cases: toxicity, cell-based
# Fibroblast = test: Multiplex assay against human fibroblast
# Procedure, shortened: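 Four dyes were applied at seeding to live cells: Hoechst33342, BioTracker Green Microtubule Cytoskeleton Dye, MitoTracker Red and Annexin V Alexa Fluor 680. Imaging after compound addition used a CQ1 microscope at 37°C and 5% CO2. CellPathfinder machine-learning gating then sorted cells into Hoechst high-intensity objects or normal cells, normal cells into healthy, pyknosed or fragmented nuclei, and pyknosed cells into mitotic or apoptotic, with tubulin, mitochondrial-mass and membrane-permeability phenotypes given as per cents of healthy-nucleus cells.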
# HEK-293T = test: Incucyte cell viability with HEK293T; conditions: human, 10 µM, compound concentration 10 uM; note: filed as whole numbers so only -1 and 0 and 1 occur
# U2OS = test: Incucyte cell viability with U2OS; conditions: human, 10 µM, compound concentration 10 uM; note: filed as whole numbers so only -1 and 0 and 1 occur
# [1] = 12 h, 1 µM, compound concentration 1 uM, replicate 1
# [2] = 12 h, 1 µM, compound concentration 1 uM, replicate 2
# [3] = 12 h, 10 µM, compound concentration 10 uM, replicate 1
# [4] = 12 h, 10 µM, compound concentration 10 uM, replicate 2
# [5] = 24 h, 1 µM, compound concentration 1 uM, replicate 1
# [6] = 24 h, 1 µM, compound concentration 1 uM, replicate 2
# [7] = 24 h, 10 µM, compound concentration 10 uM, replicate 1
# [8] = 24 h, 10 µM, compound concentration 10 uM, replicate 2
# [9] = 48 h, 1 µM, compound concentration 1 uM, replicate 1
# [10] = 48 h, 1 µM, compound concentration 1 uM, replicate 2
# [11] = 48 h, 10 µM, compound concentration 10 uM, replicate 1
# [12] = 48 h, 10 µM, compound concentration 10 uM, replicate 2
# [13] = 0 h, replicate number 1, timepoint 0 hours
# [14] = 18 h, replicate number 1, timepoint 18 hours
# [15] = 24 h, replicate number 1, timepoint 24 hours
smiles,measurement,setting,value
CCC(=O)O[C@]1(C(=O)SCF)[C@H](C)C[C@H]2[C@@H]3C[C@H](F)C4=CC(=O)C=C[C@]4(C)[C@@]3(F)[C@@H](O)C[C@@]21C [FLUTICASONE PROPIONATE],Population Apoptotic (%),Fibroblast; [1],71%
same,Population Fragmented Nuclei (%),Fibroblast; [1],22%
same,Population Healthy Nuclei (%),Fibroblast; [1],45%
same,Population Hoechst High Intensity Objects (%),Fibroblast; [1],13%
same,Population Membrane Permeable-Phenotype (%),Fibroblast; [1],33%
same,Population Mitochondria Different-Phenotype (%),Fibroblast; [1],0%
same,Population Mitotic Cells (%),Fibroblast; [1],28%
same,Population Normal (%),Fibroblast; [1],86%
same,Population Pyknosed Nuclei (%),Fibroblast; [1],31%
same,Population Tubulin-Different-Phenotype (%),Fibroblast; [1],40%
same,Total Cell Count,Fibroblast; [1],76
same,Population Fragmented Nuclei (%),Fibroblast; [2],4%
same,Population Healthy Nuclei (%),Fibroblast; [2],78%
same,Population Hoechst High Intensity Objects (%),Fibroblast; [2],12%
same,Population Membrane Permeable-Phenotype (%),Fibroblast; [2],3%
same,Population Mitochondria Different-Phenotype (%),Fibroblast; [2],9%
same,Population Normal (%),Fibroblast; [2],87%
same,Population Pyknosed Nuclei (%),Fibroblast; [2],16%
same,Population Tubulin-Different-Phenotype (%),Fibroblast; [2],9%
same,Total Cell Count,Fibroblast; [2],68
same,Population Apoptotic (%),Fibroblast; [3],62%
same,Population Fragmented Nuclei (%),Fibroblast; [3],26%
same,Population Healthy Nuclei (%),Fibroblast; [3],50%
same,Population Hoechst High Intensity Objects (%),Fibroblast; [3],16%
same,Population Membrane Permeable-Phenotype (%),Fibroblast; [3],38%
same,Population Mitochondria Different-Phenotype (%),Fibroblast; [3],30%
same,Population Mitotic Cells (%),Fibroblast; [3],37%
same,Population Normal (%),Fibroblast; [3],83%
same,Population Pyknosed Nuclei (%),Fibroblast; [3],23%
same,Population Tubulin-Different-Phenotype (%),Fibroblast; [3],53%
same,Total Cell Count,Fibroblast; [3],149
same,Population Apoptotic (%),Fibroblast; [4],28%
same,Population Fragmented Nuclei (%),Fibroblast; [4],8%
same,Population Healthy Nuclei (%),Fibroblast; [4],81%
same,Population Hoechst High Intensity Objects (%),Fibroblast; [4],8%
same,Population Membrane Permeable-Phenotype (%),Fibroblast; [4],3%
same,Population Mitochondria Different-Phenotype (%),Fibroblast; [4],37%
same,Population Mitotic Cells (%),Fibroblast; [4],71%
same,Population Normal (%),Fibroblast; [4],92%
same,Population Pyknosed Nuclei (%),Fibroblast; [4],10%
same,Population Tubulin-Different-Phenotype (%),Fibroblast; [4],35%
same,Total Cell Count,Fibroblast; [4],48
same,Population Apoptotic (%),Fibroblast; [5],66%
same,Population Fragmented Nuclei (%),Fibroblast; [5],21%
same,Population Healthy Nuclei (%),Fibroblast; [5],62%
same,Population Hoechst High Intensity Objects (%),Fibroblast; [5],25%
same,Population Membrane Permeable-Phenotype (%),Fibroblast; [5],28%
same,Population Mitochondria Different-Phenotype (%),Fibroblast; [5],0%
same,Population Mitotic Cells (%),Fibroblast; [5],33%
same,Population Normal (%),Fibroblast; [5],74%
same,Population Pyknosed Nuclei (%),Fibroblast; [5],16%
same,Population Tubulin-Different-Phenotype (%),Fibroblast; [5],34%
same,Total Cell Count,Fibroblast; [5],75
same,Population Apoptotic (%),Fibroblast; [6],16%
same,Population Fragmented Nuclei (%),Fibroblast; [6],3%
same,Population Healthy Nuclei (%),Fibroblast; [6],84%
same,Population Hoechst High Intensity Objects (%),Fibroblast; [6],11%
same,Population Membrane Permeable-Phenotype (%),Fibroblast; [6],11%
same,Population Mitochondria Different-Phenotype (%),Fibroblast; [6],11%
same,Population Mitotic Cells (%),Fibroblast; [6],83%
same,Population Normal (%),Fibroblast; [6],88%
same,Population Pyknosed Nuclei (%),Fibroblast; [6],11%
same,Population Tubulin-Different-Phenotype (%),Fibroblast; [6],20%
same,Total Cell Count,Fibroblast; [6],78
same,Population Apoptotic (%),Fibroblast; [7],64%
same,Population Fragmented Nuclei (%),Fibroblast; [7],30%
same,Population Healthy Nuclei (%),Fibroblast; [7],50%
same,Population Hoechst High Intensity Objects (%),Fibroblast; [7],12%
same,Population Membrane Permeable-Phenotype (%),Fibroblast; [7],40%
same,Population Mitochondria Different-Phenotype (%),Fibroblast; [7],27%
same,Population Mitotic Cells (%),Fibroblast; [7],36%
same,Population Normal (%),Fibroblast; [7],87%
same,Population Pyknosed Nuclei (%),Fibroblast; [7],19%
same,Population Tubulin-Different-Phenotype (%),Fibroblast; [7],47%
same,Total Cell Count,Fibroblast; [7],149
same,Population Apoptotic (%),Fibroblast; [8],58%
same,Population Fragmented Nuclei (%),Fibroblast; [8],5%
same,Population Healthy Nuclei (%),Fibroblast; [8],78%
same,Population Hoechst High Intensity Objects (%),Fibroblast; [8],8%
same,Population Membrane Permeable-Phenotype (%),Fibroblast; [8],6%
same,Population Mitochondria Different-Phenotype (%),Fibroblast; [8],31%
same,Population Mitotic Cells (%),Fibroblast; [8],41%
same,Population Normal (%),Fibroblast; [8],91%
same,Population Pyknosed Nuclei (%),Fibroblast; [8],16%
same,Population Tubulin-Different-Phenotype (%),Fibroblast; [8],25%
same,Total Cell Count,Fibroblast; [8],59
same,Population Apoptotic (%),Fibroblast; [9],54%
same,Population Fragmented Nuclei (%),Fibroblast; [9],41%
same,Population Healthy Nuclei (%),Fibroblast; [9],43%
same,Population Hoechst High Intensity Objects (%),Fibroblast; [9],24%
same,Population Membrane Permeable-Phenotype (%),Fibroblast; [9],25%
same,Population Mitochondria Different-Phenotype (%),Fibroblast; [9],0%
same,Population Mitotic Cells (%),Fibroblast; [9],45%
same,Population Normal (%),Fibroblast; [9],75%
same,Population Pyknosed Nuclei (%),Fibroblast; [9],15%
same,Population Tubulin-Different-Phenotype (%),Fibroblast; [9],38%
same,Total Cell Count,Fibroblast; [9],95
same,Population Apoptotic (%),Fibroblast; [10],100%
same,Population Fragmented Nuclei (%),Fibroblast; [10],26%
same,Population Healthy Nuclei (%),Fibroblast; [10],72%
same,Population Hoechst High Intensity Objects (%),Fibroblast; [10],15%
same,Population Membrane Permeable-Phenotype (%),Fibroblast; [10],5%
same,Population Mitotic Cells (%),Fibroblast; [10],0%
same,Population Normal (%),Fibroblast; [10],84%
same,Population Pyknosed Nuclei (%),Fibroblast; [10],0%
same,Population Tubulin-Different-Phenotype (%),Fibroblast; [10],26%
same,Total Cell Count,Fibroblast; [10],120
same,Population Apoptotic (%),Fibroblast; [11],75%
same,Population Fragmented Nuclei (%),Fibroblast; [11],38%
same,Population Healthy Nuclei (%),Fibroblast; [11],47%
same,Population Hoechst High Intensity Objects (%),Fibroblast; [11],14%
same,Population Membrane Permeable-Phenotype (%),Fibroblast; [11],29%
same,Population Mitochondria Different-Phenotype (%),Fibroblast; [11],27%
same,Population Mitotic Cells (%),Fibroblast; [11],25%
same,Population Normal (%),Fibroblast; [11],85%
same,Population Pyknosed Nuclei (%),Fibroblast; [11],14%
same,Population Tubulin-Different-Phenotype (%),Fibroblast; [11],48%
same,Total Cell Count,Fibroblast; [11],167
same,Population Apoptotic (%),Fibroblast; [12],100%
same,Population Fragmented Nuclei (%),Fibroblast; [12],29%
same,Population Healthy Nuclei (%),Fibroblast; [12],66%
same,Population Hoechst High Intensity Objects (%),Fibroblast; [12],35%
same,Population Membrane Permeable-Phenotype (%),Fibroblast; [12],11%
same,Population Mitochondria Different-Phenotype (%),Fibroblast; [12],17%
same,Population Mitotic Cells (%),Fibroblast; [12],0%
same,Population Normal (%),Fibroblast; [12],64%
same,Population Pyknosed Nuclei (%),Fibroblast; [12],3%
same,Population Tubulin-Different-Phenotype (%),Fibroblast; [12],56%
same,Total Cell Count,Fibroblast; [12],176
same,Growth Rate,HEK-293T; [13],1
same,Growth Rate,"HEK-293T; 0 h, replicate number 2, timepoint 0 hours",0
same,Growth Rate,"HEK-293T; 6 h, replicate number 1, timepoint 6 hours",0
same,Growth Rate,"HEK-293T; 12 h, replicate number 1, timepoint 12 hours",0
same,Growth Rate,HEK-293T; [14],0
same,Growth Rate,"HEK-293T; 18 h, replicate number 2, timepoint 18 hours",1
same,Growth Rate,HEK-293T; [15],0
same,Growth Rate,"HEK-293T; 24 h, replicate number 2, timepoint 24 hours",1
same,Growth Rate,U2OS; [13],0
same,Growth Rate,"U2OS; 6 h, replicate number 2, timepoint 6 hours",1
same,Growth Rate,"U2OS; 12 h, replicate number 2, timepoint 12 hours",1
same,Growth Rate,U2OS; [14],1
same,Growth Rate,U2OS; [15],1
